Compound activity (PubChem)
PGC1a acetyl up: raises PGC1a acetylation signal in U2OS cells; AID 651723; actives 0.21% (n = 350,000); U2OS PGC1a acetylation AlphaScreen, overnight; activation, % at 15.6 µM;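 active = every replicate reaching activation of at least 50%, whatever the mean replicate activation; inconclusive = replicates that disagree or another doubt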;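 also: hits raise the AlphaScreen acetylation signal above neutral controls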
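System: flag-PGC1a/GCN5 U2OS cells / Input: 7000 cells/well / Compound: single test concentration per compound / Incubation: overnight compound treatment, 37 °C / Technique: AlphaScreen on lysates with anti-acetyl-lysine antibody, acceptor and donor beads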
G6PC hep suppr: PGC-1a acetylation activator altering hepatocyte G6PC expression; 240 tested, under 10 active; G6PC suppression (normalized activity, % of positive control; higher = more suppression), % at 26 µM; shares compounds with PGC1a acetyl up; primary mouse hepatocytes, G6PC mRNA qPCR, forskolin;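 active = dose curves showing G6PC suppression whose half-maximal dose is at most twice the top valid dose; inconclusive = flat curves with moderate negative activity, or unreliable fits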;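 also: G6PC expression relative to GAPDH housekeeping gene as delta delta Ct; 0% = median of neutral control wells and 100% = median of positive control wells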
Hep PCK1 suppr: PGC-1a acetylation activators affecting PCK1 expression in hepatocytes | shares compounds with PGC1a acetyl up | primary mouse hepatocytes, PCK1 mRNA qPCR, forskolin-stimulated | PCK1 expression decrease, unspecified at 26 µM | 230 tested, under 10 active;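 active = compounds lowering PCK1 expression whose fitted half-maximal concentration is at most twice the top tested dose; inconclusive = flat fit with moderate opposite-direction effect, or poor fit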;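 also: values are delta delta Ct of PCK1 relative to GAPDH; higher delta delta Ct means lower PCK1 expression so positive values indicate hits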
Hep PGC-1a down: hepatocyte PGC-1a expression change via PGC-1a acetylation activation | shares compounds with PGC1a acetyl up | primary mouse hepatocytes, PGC-1a mRNA qPCR, forskolin; top dose 26 µM | max activity (PGC-1a expression decrease), % | 240 tested, under 10 active | AID 743467;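 active = compound lowering PGC-1a expression with fitted half-maximal concentration at most twice its top tested dose; inconclusive = flat curve with moderate opposite-direction effect, or poor fit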;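 also: 0% = neutral control wells median and 100% = positive control wells median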
The depositor's hits bear a star; i = inactive; ? = inconclusive; / = no result given; [ ] = dose if it differs, or a comment. Not all results are given here.

SMILES | PGC1a acetyl up | G6PC hep suppr | Hep PCK1 suppr | Hep PGC-1a down
CCN(CC(=O)NCc1ccc(Cl)cc1)C(=O)CSCC(=O)Nc1ccc(C)cc1 | ? | -12 | 34 | 60
CCC(C)NCCOCCOc1ccc(C)cc1OC (stereo unspecified) | -50 | / | / | /
Cc1ccsc1C(=O)Nc1cc(Cl)ccc1-n1cncn1 | -61 | / | / | /
Nc1nnc(CC(=O)N/N=C/c2ccccc2OCc2ccc(F)cc2)s1 | -61 | / | / | /
C[C@H]1CN([C@@H](C)CO)C(=O)c2cccc(NC(=O)Nc3ccc(C(F)(F)F)cc3)c2O[C@H]1CN(C)C(=O)Nc1cccc2ccccc12 | -47 | / | / | /
Cc1ccc(-c2nnc(Nc3ccc4c(c3)OCO4)c3ccccc23)cc1S(=O)(=O)NCCO | 94* | 44 | 113 | 63
Brc1ccc2ncnc(NCc3ccccc3)c2c1 | -42 | / | / | /
O=C(NCc1cccs1)c1ccc(Cl)c(S(=O)(=O)N2CCCC2)c1 | ? | 129 | / | ?
C=CCn1c(SCC(=O)Nc2ccc(C(=O)O)cc2)nnc1-c1cccnc1 | -40 | / | / | /
CCn1nc(C)c(CN2CCc3c([nH]c4ccccc34)C2C(C)(C)C)c1C (stereo unspecified) | 150* | -24 | ? | 51
CC(=O)NC(c1cccc(F)c1)c1nc(-c2cccc(C(C)C)c2)cs1 (stereo unspecified) | -100 | / | / | /
CN(C)/C=N/c1nc2nccc(-c3ccccn3)n2n1 | -47 | / | / | /
Cn1cc(-c2ccc(C(=O)NCc3cccc(Cl)c3)c3occc23)cn1 | 59* | -68 | -9.2 | 64
O=C1C(Cl)=C(N2CCOCC2)C(=O)N1CCc1ccccc1 | -42 | / | / | /
C[C@@H]1CN([C@@H](C)CO)C(=O)c2c(c3ccccc3n2C)-c2ccccc2CO[C@@H]1CN(C)C(=O)Nc1ccc(F)cc1 | ? | -2[23.5 µM] | 42[23.5 µM] | 32
C[C@H]1CN([C@@H](C)CO)C(=O)c2cc(NC(=O)Nc3cccc4ccccc34)ccc2O[C@H]1CN(C)S(=O)(=O)c1ccc(Cl)cc1 | -41 | / | / | /
N#Cc1cccc(C#N)c1NCC1CCCO1 (stereo unspecified) | -43 | / | / | /
O=C(CSc1nnnn1-c1ccc(F)cc1)NNC(=O)c1ccco1 | -44 | / | / | /
CC(Oc1ccc(Cl)cc1Cl)c1nc(-c2ccc(NC(=O)c3cccnc3)cc2)no1 (stereo unspecified) | 88* | 555 | 259 | ?
O=C1C=CC(=O)c2c(O)c(N3CCN(CCO)CC3)c(Cl)c(O)c21 | -51 | / | / | /
Nc1nn(-c2ccccc2)nc1C(=O)OCc1ccccc1 | -72 | / | / | /
CCO[C@H]1OC(C(=O)N2CCCCCCC2)=C[C@@H](C2CCCCC2)[C@@H]1CCCO | 84* | -2 | 62 | 51
OC(c1cc(-c2ccc(Cl)cc2)nc2ccccc12)C1CCCCN1 (stereo unspecified) | ? | 213 | 45 | 37
C[C@@H]1CN([C@@H](C)CO)C(=O)c2cc(-c3cccc(C#N)c3)cnc2O[C@H]1CN(C)C(=O)c1ccccn1 | -57 | / | / | /
O=C(COc1cccnc1[N+](=O)[O-])NCCc1ccc(Cl)cc1 | -49 | / | / | /
SMILES | PGC1a acetyl up | G6PC hep suppr | Hep PCK1 suppr | Hep PGC-1a down
CCCCC(C(=O)O)C(C)CC(=O)Nc1nncs1 (stereo unspecified) | -45 | / | / | /
CC(=O)c1cccc(NC(=S)NC(=O)c2ccc(Br)cc2)c1 | -41 | / | / | /
C[C@H](CO)N1C[C@H](C)[C@@H](CN(C)Cc2ccccc2F)Oc2ncc(Br)cc2C1=O | -64 | / | / | /
O=C(Nc1ccc(F)cc1)N[C@H]1C=C[C@H](CC(=O)N2CCCCC2)O[C@H]1CO | -43 | / | / | /
COc1ccccc1NC(=O)/C=C1\SCC(=O)N1C | -93 | / | / | /
COc1ccc(-c2cnc3c(c2)C(=O)N([C@H](C)CO)C[C@@H](C)[C@H](CN(C)C(=O)C2CCC2)O3)cc1 | -56 | / | / | /
COc1ccc(Cl)cc1NC(=O)CN1CCC(n2nnc3cc(C)ccc32)CC1 | -51 | / | / | /
CCOC(=O)C1CCCN(S(=O)(=O)c2ccc3c(c2)NC(=O)CO3)C1 (stereo unspecified) | 92* | -23 | / | ?
C[C@@H]1CN([C@H](C)CO)C(=O)c2cccc(NC(=O)c3ccc(-c4nccs4)cc3)c2O[C@@H]1CN(C)Cc1ccc(C(=O)Nc2ccccc2N)cc1 | -51 | / | / | /
CCn1c(CSc2nnc3ccccn23)nc2cc(C(=O)O)ccc21 | -48 | / | / | /
CSc1nsc(SC)c1NC(=O)Nc1ccccc1C | -103 | -16 | 21 | 56
C[C@@H]1CN([C@H](C)CO)C(=O)c2cccc(NC(=O)C3CCCCC3)c2O[C@@H]1CN(C)CC1CCCCC1 | -55 | / | / | /
CC1CC(NS(=O)(=O)c2cccs2)CC(C)(C)C1 (stereo unspecified) | 265* | 99 | 69 | 157
CCn1c(SCC(=O)Nc2ccc(NC(=O)c3ccco3)cc2)nnc1-c1cccs1 | 124* | 7 | -8.6 | 52
O=C(NCc1ccc(Cl)cc1)C1CCC(CNc2c(N3CCCC3)c(=O)c2=O)CC1 (stereo unspecified) | -43 | 7 | 43 | 44
O=C(NCc1cccs1)C1Cc2c(-c3ccc(Cl)cc3)ccnc2O1 (stereo unspecified) | 101* | 13 | 6.5 | 48
Cc1cc(C2=NNC(=NCCc3ccccc3)SC2)c(C)n1-c1c(C)n(C)n(-c2ccccc2)c1=O | -63 | / | / | /
NNS(=O)(=O)c1ccc(Cc2ncc(C(F)(F)F)cc2Cl)s1 | -50 | / | / | /
CCN(CC)c1cc(Cl)nc(N)n1 | -43 | / | / | /
COc1ccc(C(=O)OCC(=O)NCc2ccc3c(c2)OCO3)cc1[N+](=O)[O-] | -46 | / | / | /
C[C@@H]1CN([C@H](C)CO)C(=O)c2cc(N(C)C)ccc2O[C@@H](C)CCCCO[C@H]1CN(C)C(=O)Cc1ccccc1 | 119* | 14[23.5 µM] | 53[23.5 µM] | 103
COc1ccc(S(=O)(=O)N[C@H]2CC[C@@H](CCNC(=O)c3ccccc3F)O[C@@H]2CO)cc1 | -52 | / | / | /
COc1ccccc1-c1ccc([C@@H]2[C@@H](CO)N(C(C)=O)C23CN(C(C)=O)C3)cc1 | -55 | / | / | /
COCCNC(=O)c1ccc(C)cc1C | -44 | / | / | /
COc1ccc(Cc2nc(-c3ccc(NC(=O)c4cccnc4)cc3)no2)cc1 | 240* | -23 | -4.4 | 102
SMILES | PGC1a acetyl up | G6PC hep suppr | Hep PCK1 suppr | Hep PGC-1a down
O=C(CN1CCC(Cn2cnc3ccccc32)CC1)NCc1ccco1 | / | 1 | -2.4 | 14
COc1cccc(C(=O)CSc2nnc(CNS(=O)(=O)c3ccc(C)cc3)n2C)c1 | -89 | / | / | /
Fc1ccc(CN(Cc2ccccc2)C(c2cccs2)c2nnnn2C2CCCCC2)cc1 (stereo unspecified) | -42 | / | / | /
Cc1cc(C(=O)OCC(=O)N(C)c2ccccc2)ccc1[N+](=O)[O-] | -52 | / | / | /
COc1ccc(OCCc2nnc(N)s2)cc1 | -43 | / | / | /
COc1ccc(S(=O)(=O)Nc2ccc3c(c2)C(=O)N([C@H](C)CO)C[C@H](C)[C@H](CN(C)S(=O)(=O)c2cn(C)cn2)OCCCC[C@@H](C)O3)cc1 | -55 | / | / | /
Oc1ccc(C=Nc2ccc(N3CCOCC3)cc2)c(O)c1 | -64 | / | / | /
CC1CCCN(S(=O)(=O)c2ccc3c(c2)n(C)c(=O)c(=O)n3C)C1 (stereo unspecified) | -49 | / | / | /
Cc1ccc(CN(CC(O)COc2cccc3[nH]cc(C)c23)C(C)(C)C)cc1 (stereo unspecified) | 90* | 469 | 301 | 165
O=S(=O)(NC12CC3CC(CC(C3)C1)C2)c1ccc(F)cc1 | 60* | -27 | 28 | 50
CC(C)(C)OC(=O)NC(Cc1ccccc1)C(=O)NCCCC(=O)O (stereo unspecified) | -43 | / | / | /
CCC(=O)Nc1ccnc(-c2cccnc2)n1 | -42 | / | / | /
COc1ccc(NC(=O)c2ccc3c(c2)OCO3)cc1Cl | -42 | / | / | /
